Test results taken from publication PMC11752056 (Chemical Science, 2025).

What was measured:
[1] = L-cysteine–maleimide conjugation; cited from earlier work
14-3-3σ = molecular target: T1, 14-3-3σ (Homo sapiens, UniProt P31947); experiment: Intact MS conjugation of compound to 14-3-3σ; format: biochemical; conditions: 14-3-3σ : cyclohexenone : NEM 1:10:10, overnight, 10 °C, BTP buffer pH 7
T1 sequence (P31947 1-231 limits assumed): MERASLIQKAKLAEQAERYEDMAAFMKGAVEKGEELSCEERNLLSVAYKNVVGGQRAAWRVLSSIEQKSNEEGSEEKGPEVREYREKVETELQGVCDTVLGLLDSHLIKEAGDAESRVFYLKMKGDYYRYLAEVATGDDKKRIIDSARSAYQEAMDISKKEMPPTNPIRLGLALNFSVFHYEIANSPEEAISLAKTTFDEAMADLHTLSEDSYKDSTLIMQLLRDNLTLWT
Outline: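 Recombinant full-length 14-3-3σ (8 μM) was incubated overnight with 10 eq. (80 μM) of compound, with or without peptide, in 20 mM BTP buffer at pH 7 and 10 °C. Protein species (unmodified, conjugated, crosslinked) were read from deconvoluted intact mass spectra and expressed as percentage conjugation or crosslinking.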

[2] = molecular target: the peptide panel (mutated B-Raf peptides: +5 mutants and histidine scan); experiment: fluorescence polarisation

## O=C1C=CC(=O)N1 [maleimide]
[1]
  reaction rate (k2): 17.6 ± 0.9 × 10^3 M^−1 s^−1

## CCN1C(=O)C=CC1=O [NEM, N-ethylmaleimide]
14-3-3σ
  conjugate formed on co-incubation of cyclohexenone and NEM: exclusively the 14-3-3σ–NEM conjugate

B1: 14-3-3σ (natural protein)
chain: MERASLIQKAKLAEQAERYEDMAAFMKGAVEKGEELSCEERNLLSVAYKNVVGGQRAAWRVLSSIEQKSNEEGSEEKGPEVREYREKVETELQGVCDTVLGLLDSHLIKEAGDAESRVFYLKMKGDYYRYLAEVATGDDKKRIIDSARSAYQEAMDISKKEMPPTNPIRLGLALNFSVFHYEIANSPEEAISLAKTTFDEAMADLHTLSEDSYKDSTLIMQLLRDNLTLWT
[2]
  Kd: 1.8 to 135 µM
